Counter-ions that a name gives are not always drawn. The source made the active and inactive calls. The calls are words filed in the database; no cut-off is given here.
Tests used:
[1] = test system: Plasmodium falciparum; assay: Antiplasmodial activity against multi-drug resistant Plasmodium falciparum K1 in human erythrocytes assessed as growth inhibition after 48 hrs by optical microscopy; format: functional, organism-based; conditions: K1, 48 h
Method in brief: (§1)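 Parasites were kept in continuous culture by the Trager and Jensen method. The microtest used 1–2% initial parasitemia and 3% hematocrit. Samples came from 5 mg/mL DMSO stocks, serially diluted in complete medium and added to parasitized red cells in triplicate. Plates were incubated 48 h at 37°C and read by optical microscopy. Growth inhibition % = 100[1 − (parasitemia with sample/parasitemia of untreated controls)].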

[2] = test system: Plasmodium berghei; assay: Antimalarial activity against Plasmodium berghei infected in mouse assessed as total elimination of parasitemia at 50 mg/kg, po after 5 to 7 days; format: functional, organism-based; set-up: dose 50 mg/kg
[3] = test system: MRC5; assay: Cytotoxicity against human MRC5 cells after 48 hrs by Alamar blue assay; format: cell-based; conditions: MRC5, 48 h
Method in brief: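 MRC-5 fetal lung fibroblasts were grown in DMEM with 10% FBS, 2 mM glutamine and penicillin/streptomycin at 37°C under 5% CO2, seeded at 10^4 cells/well, and dosed with DMSO-dissolved compounds after 24 h for 48 h. Negative controls had 0.1% DMSO. Alamar Blue was added 2 h before the end, with fluorescence read at 530–560 nm excitation and 590 nm emission.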

[4] = test system: Plasmodium falciparum; assay: Antiplasmodial activity against drug susceptible Plasmodium falciparum 3D7 NF54 isolate in human erythrocytes assessed as growth inhibition after 48 hrs by optical microscopy; format: functional, organism-based; conditions: 3D7 NF54, 48 h; method in brief: as §1
[5] = test system: Plasmodium falciparum; assay: Antiplasmodial activity against Plasmodium falciparum; format: functional, organism-based
Method in brief: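 P. falciparum (K1 and 3D7) kept in continuous Trager–Jensen culture and tested at 1–2% initial parasitemia and 3% hematocrit. DMSO stocks (5 mg/mL) were diluted in complete medium across a 100–0.006 range and tested in triplicate for 48 h at 37°C. Growth was read by optical microscopy as IGP% = 100[1 − (parasitemia with sample / untreated control parasitemia)].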

[6] = test system: Plasmodium berghei; assay: Antimalarial activity against Plasmodium berghei infected in mouse assessed as suppression of parasitemia at 10 mg/kg, po after 5 to 7 days; format: functional
[7] = test system: Plasmodium berghei; assay: Antimalarial activity against Plasmodium berghei infected in mouse assessed as suppression of parasitemia at 50 mg/kg, po after 5 to 7 days; format: functional
[8] = Cytotoxicity against mouse macrophages after 18 hrs by MTT assay; format: cell-based; conditions: Macrophage
[9] = Selectivity index, ratio of IC50 for mouse macrophages to IC50 for Plasmodium falciparum
[10] = test system: Plasmodium berghei; assay: Antimalarial activity against Plasmodium berghei infected in mouse assessed as suppression of parasitemia at 10 mg/kg, po by Peters 4 day suppressive test; format: functional; conditions: 96 h
[11] = test system: Plasmodium berghei; assay: Antimalarial activity against Plasmodium berghei infected in mouse assessed as mouse mean survival time at 50 mg/kg, po; format: functional

SMILES	IC50 [1]	IC50 [4]	IC50 ([5]; Plasmodium falciparum)	IC50 [8]	other results
Cc1c2ccncc2c(C)c2c1[nH]c1ccc([N+](=O)[O-])cc12	550 nM				
Cc1c2ccncc2c(C)c2c1[nH]c1ccccc12 [listing 1 of 2 here]					inhibition [2]: Active
Cc1c2ccncc2c(C)c2c1[nH]c1c([N+](=O)[O-])cccc12	13000 nM	17000 nM			IC50 [3]: > 50 µg/mL
Cc1c2ccncc2c(C)c2c1[nH]c1ccc(O)cc12			300 nM		
Cc1nccc2c(C)c3[nH]c4ccccc4c3cc12		1200 nM		> 140000 nM	inhibition in vivo at 10 mg/kg [6]: 48%; inhibition in vivo at 50 mg/kg [7]: 90%; Ratio IC50 [9]: >290
Cc1c2c(c(C)c3c1[nH]c1ccccc13)CN(C)CC2	4200 nM	13000 nM			IC50 [3]: > 50 µg/mL
Cc1c2ccncc2c(C)c2c1[nH]c1ccccc12 [ELLIPTECINE]	810 nM	350 nM	1130 nM	> 140000 nM	inhibition in vivo at 10 mg/kg [10]: 70%; Ratio IC50 [9]: >290; MST [11]: >40 days
CCN(CC)CCCC(C)Nc1ccnc2cc(Cl)ccc12 (stereo not drawn) [CHLOROQUINE PHOSPHATE]				> 140000 nM	
C=C[C@H]1CN2CC[C@H]1C[C@H]2[C@H](O)c1ccnc2ccc(OC)cc12 [QUININE SULFATE]	120 nM	150 nM		> 140000 nM	
Cc1c2ccncc2c(C)c2c1[nH]c1ccccc12 [listing 2 of 2 here]					IC50 [5]: 600 nM
COc1ccc2[nH]c3c(C)c4ccncc4c(C)c3c2c1			1150 nM		
Cc1c2c(c(C)c3c1[nH]c1ccccc13)C=NCC2			1010 nM		
